Screens (PubChem BioAssay)
Rows were chosen to be rich in hits. Some 2.6% of all compounds tested hit in one or more screens of this group.
Hsp70 activator – Hsp70 transcriptional activation, primary screen | HeLa Hsp70 promoter luciferase reporter, luminescence; scaled: vehicle 0, proteasome-inhibitor control 100% | activation, % at 10 µM | actives 0.04% (n = 200,000) | AID 1203;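 active means activation above the mean across all tested compounds plus 3 SD, cutoff set per campaign, cut at about 5.5% in these data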;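 further: 100% = MG132 at 30 µM as the positive control and 0% = DMSO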
HSF1 activator – increases HSF-1 driven luciferase reporter signal. NIH3T3-HGL HSF-1 luciferase reporter, MG132, 8 h; 100% = twice DMSO control signal. activation, % at 9 µM. actives 1.7% (n = 300,000). AID 504408;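 active means mean replicate activation of at least 50% with a set share of replicates each reaching 50%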;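 further: 0% = median of the neutral control wells and 100% = twice that signal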
HSF1 inhib – HSF1 inhibition; NIH3T3-HGL HSE-luciferase, MG132-induced, luminescence 8 h; stronger effect = lower value; activity change, negative = inhibition, % at 7.5 µM (by protocol); actives 0.77% (n = 300,000); AID 2098;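 active means more than half of replicate wells show activity change below -50%, luminescence cut by over half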;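 further: luciferase reports HSF-1 transcriptional activity via heat shock element; 0% = median of DMSO wells and -100% = zero luminescence signal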
Rad51 HR inh – blocks human Rad51 in homologous recombination. Q06609. hRad51 DNA strand exchange, fluorescence dequenching. inhibition, % at 10 µM. actives 0.085% (n = 200,000). AID 1385;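 active means inhibition above 40% at the single screening dose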;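 further: 0% = DMSO control wells and 100% = blanks with heterologous ssDNA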
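System: hRad51 filaments on single-stranded DNA; reagent: Fluorescein- and BHQ1-tagged 47-mer duplex; compound dosing: one concentration, 10 µM final; timing: filaments 15 min 37 °C, then compound 30 min; measured by: fluorescein emission 520 nm, excitation 485 nm; benchmarks: per-plate controls and blanks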
Mdm2 ligase inh – blocks human Mdm2 ubiquitin ligase activity; Q00987; cell-based MDM2 ubiquitination luciferase reporter, 2 h; 0 = plate control, 100 = twice control, blank-subtracted; signal enhancement, % at 5 µM; actives 0.11% (n = 210,000); AID 1230;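 active means signal enhancement of 30% or more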;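 further: luminescence tracks abundance of the self-degrading MDM2-luciferase fusion protein; higher signal means inhibition of MDM2 E3 ligase activity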
Target sequence (Q00987 whole entry, looked up, the tested form may be a part): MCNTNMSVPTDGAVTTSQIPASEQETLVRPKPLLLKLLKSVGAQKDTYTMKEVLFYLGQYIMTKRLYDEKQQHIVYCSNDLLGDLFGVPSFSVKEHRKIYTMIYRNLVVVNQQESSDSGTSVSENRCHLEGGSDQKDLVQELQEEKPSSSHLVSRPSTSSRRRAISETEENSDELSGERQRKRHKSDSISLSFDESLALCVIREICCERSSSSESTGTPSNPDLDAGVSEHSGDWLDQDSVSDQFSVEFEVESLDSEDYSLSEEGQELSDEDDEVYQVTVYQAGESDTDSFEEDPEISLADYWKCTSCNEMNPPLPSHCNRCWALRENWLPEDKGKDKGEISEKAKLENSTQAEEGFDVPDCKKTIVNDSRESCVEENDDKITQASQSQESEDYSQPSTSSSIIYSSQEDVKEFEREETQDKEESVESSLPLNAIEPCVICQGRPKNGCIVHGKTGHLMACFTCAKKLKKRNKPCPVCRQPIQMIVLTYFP
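System: stable MDM2–luciferase fusion reporter cells / Input: 2000 cells seeded into each well / Schedule: 4 h settle plus 2 h compound, 37 °C / Compound: single-point 5 µM / Buffer or medium: cells held in DMEM / Benchmarks: control and blank well means / Evaluation: percent signal gain over controls, blank-subtracted / Measured by: luciferase luminescence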
HSV augment – HSV replication enhancement; HSV replication augmentation in cells, fold increase; maximum fold increase; actives 0.005% (n = 220,000); in the data active means maximum fold increase above about 1.5; tested in PC3 cells
* hit, by the source's call; i = inactive; · = no result given.

SMILES | Hsp70 activator | HSF1 activator | HSF1 inhib | Rad51 HR inh | Mdm2 ligase inh | HSV augment
O=C(CNC(=O)C1CCCCC1)NC1=NCCS1 | 0 | -90 | -88* | -1 | -28 | i
Cc1[nH]c2ccc(-c3nnc(SCC(=O)c4ccc(F)cc4)o3)cc2c1C | 0 | -64 | -60* | -2 | -20 | i
CCOc1ccc(CN(C)CC(=O)NCc2ccccc2Cl)cc1 | 0 | 16 | 6 | 17 | 4 | i
CC(C)(C)C(=O)CSc1nc(N)cc(=O)[nH]1 | 0 | -3 | -4 | · | -11 | i
N/C(=N\OC(=O)c1ccccc1)c1ccccn1 | 0 | -70 | -65* | -2 | -85 | i
Cc1ncoc1C(=O)N1CCCC(C(=O)Nc2cccc(-c3ccc(F)cc3)c2)C1 (configuration not stated) | · | 45 | 30 | · | · | ·
CCN1C/C(=C\c2cccc([N+](=O)[O-])c2)C(=O)/C(=C/c2cccc([N+](=O)[O-])c2)C1 | 0 | · | · | 7 | 39* | i
COc1ccc(OC)c(N/C=C/C(=O)c2ccccc2)c1 | · | -54 | -43 | · | · | ·
Cc1ccc(N=c2c([N+](=O)[O-])nn(-c3ccc4c(c3)OCCO4)n2O)c(Cl)c1 | 0 | -69 | -63* | 1 | -6 | i
Cc1ccc(-c2cc(C(=O)NCCCN3CCOCC3)no2)cc1 | 0 | -79 | -76* | -6 | -21 | i
Oc1ccc(F)c2cccnc12 | 0 | 8 | 9 | · | -12 | i
Cc1ccc(S(=O)(=O)NCc2cn3c(C)csc3n2)cc1 | 0 | · | · | -5 | -4 | i
C=CCSc1nnc(-c2ccc(Cl)cc2Cl)o1 | 0 | 57* | 28 | · | -46 | ·
N#C/C(=C\c1ccc(OCc2ccc(Cl)cc2)cc1)C(=O)Nc1cccc(C(=O)O)c1 | · | 120* | 64 | · | · | ·
CCOC(=O)CSc1nc2c(sc(=S)n2-c2ccccc2OC)c(=O)n1Cc1ccco1 | 0 | 57* | 18 | -4 | -26 | i
Cc1ccc2sc(NC(=O)CSc3nc(C)cc(C)c3C#N)nc2c1 | 0 | -44 | -20 | -4 | 1 | i
COc1ccc(OC)c(NC2c3ccccc3C(=O)N2Cc2ccc3c(c2)OCO3)c1 (configuration not stated) | 0 | 51* | 27 | -1 | -8 | i
COc1ccc(-c2c(C)nn3c(Cl)c(C)c(C)nc23)cc1 | · | 60* | 29 | · | · | ·
Cc1ccc(NC(=O)CN2CCN(Cc3ccccc3)CC2)cc1F | · | -15 | 1 | · | · | ·
Oc1ccc(N=Nc2ccc3c(c2)OCO3)c2ccccc12 | · | · | · | 1 | · | i
COc1ccc(C(C#N)=C2C=CC(=NO)C=C2)cc1 | · | 168* | 118 | 10 | -13 | i
O=C(Nc1nc(-c2ccccn2)cs1)c1ccc(Cl)s1 | 0 | 223* | 228 | -10 | -2 | i
CCOC(=O)c1c(-c2ccccc2)cn2c(C)cc(C)nc12 | 0 | 59* | 24 | 6 | -13 | i
O=C(CCNS(=O)(=O)c1ccccc1)N1CCN(C(c2ccccc2)c2ccccc2)CC1 | · | 0 | 0 | · | · | ·
O=C(Nc1cc(-c2nc3ncccc3o2)ccc1Cl)c1ccc([N+](=O)[O-])o1 | · | 110* | 78 | · | · | ·
COc1ccc(-c2cc(-c3ccc(C)cc3)n[nH]2)c(O)c1 | · | 31 | 8 | · | · | ·
Cc1cc(NC(=O)COc2coc(CN3CCN(c4ccccc4F)CC3)cc2=O)no1 | · | -80 | -75* | · | · | ·
COC(CNC(=O)C1CCN(S(=O)(=O)c2cccc3nsnc23)CC1)OC | · | -4 | -6 | · | · | ·
